Screens from PubChem BioAssay.
Lmaj promast: Leishmania major promastigote growth inhibition, primary screen; Leishmania major promastigotes, resazurin fluorescence viability; inhibition, % at 10 µM; 200,000 tested, 9% active; in the data active = inhibition above about 50%;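 also: promastigotes grown with compound for 44 hours at 28 °C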
Autophagy mod: autophagy modulators in MEF cells, primary screen, imaging, high-content, MEF GFP-LC3. 190,000 tested, 0.98% active. AID 463193, 2010. calls only at 10 µM (by protocol). MEF GFP-LC3 puncta imaging; test concentration mostly 10 µM;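 active = percentage of spot-positive cells more than 3 SD above its plate mean, without a fluorescence outlier flag or 80% toxicity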;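 also: spot-positive cell cutoff set from DMSO-treated cells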
CHOP inh: inhibitors of CHOP promoter induction, primary screen, cell-based, unfolded protein response, luciferase reporter. CHO-K1 CHOP-promoter luciferase, tunicamycin-induced, 15-18 h. inhibition, % at 10 µM. 220,000 tested, 3.8% active. AID 2732, 2010;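 active = compounds that reduced the stress-induced luciferase reporter signal by more than about 70% of percent inhibition, limit read from the data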;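 also: 0% = tunicamycin plus vehicle and 100% = wells without tunicamycin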
MT stabilize HCS: microtubule stabilizers in HeLa cells, primary screen, imaging, high-content imaging. HeLa tubulin immunostaining HCS, 24 h; share of cells brighter than vehicle mean+2SD. % tubulin-high responders, % at 10 µM. 200,000 tested, 0.83% active. AID 2205, 2009;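 active = plate Z-score above 3 for both tubulin-high and condensed-nucleus cell shares, with cell loss under 80%, at 10 µM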;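 also: anti alpha tubulin signal scored within the nucleus-defined area of each cell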
Dynein cargo inh: inhibitors of GR-EGFP nuclear translocation, primary screen, dynein cargo transport inhibitor project, imaging, high-content, 3617.4 mouse cells; 220,000 tested, 0.47% active; AID 1381, 2008; test concentration mostly 20 µM; stimulated with dexamethasone, 1 µM; stronger effect = lower value; z-score, hits read low;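 active = plate z-score of nuclear minus cytoplasmic receptor signal below a set negative limit, without overly bright fluorescence or cell loss, cut at about -3.5 in these data, passing the limit was not always enough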;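 also: z-score of nuclear minus cytoplasmic ring GR-EGFP intensity difference per well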
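Buffer or medium: tetracycline-free induction medium containing charcoal-stripped FBS / Reagent: dexamethasone agonist, 1.0 µM final, for 30 min / Technique: automated 10x imaging of fixed Hoechst-stained cells / Times: induction 48 h, compound 1 h, agonist 30 min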
b-catenin transl: modulators of beta-catenin nuclear translocation, primary screen, imaging, HeLa cells, immunofluorescence, high-content | nuclear translocation activity, % at 5 µM | 190,000 tested, 0.3% active;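 active = nuclear translocation activity above 50% at 5 µM, with a well cell count of 50 or more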;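 also: per-cell ratio of nuclear to cytoplasmic median beta-catenin stain intensity; plate controls were DMSO negative control for no effect and GSK-3 inhibitor IX positive control for full effect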
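assay system = human HeLa cells, endogenous beta-catenin | times = compound treatment 24 h, 37°C, 5% CO2 | detection = Anti-beta-catenin immunofluorescence on PFA-fixed, Triton-permeabilized cells, DAPI nuclei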
The depositor's hits bear a star; i = inactive; x = not tested or not shown; + = active, no number. Sampled rows, rich in hits. Any-hit rate of the full collection: about 12%.

SMILES	Lmaj promast	Autophagy mod	CHOP inh	MT stabilize HCS	Dynein cargo inh	b-catenin transl
Cc1ccc(C)c(-n2cc(CNCCc3cnccn3)c(-c3ccccc3)n2)c1	24	i	-11	2	-0.81	2
O=C(CSc1ccc(-c2ccco2)nn1)NCc1ccc(F)cc1	28	i	14	4	-1.1	-2
O=C(NC1CCCCC1)C(c1ccc(F)cc1)N(Cc1cccs1)C(=O)CN1C(=O)c2ccccc2S1(=O)=O (centres undefined)	29	i	91*	3	1.1	x
CC(C)c1ccc(C2C3=C(CC(C)(C)CC3=O)NC3=C2C(=O)c2ccccc23)cc1 (centres undefined)	89*	i	41	5	-1.2	2
CCOc1ccc(NC(=O)Nc2cc(OCC(F)(F)F)cc(OCC(F)(F)F)c2)cc1	14	i	73*	5	-0.16	-1
CC(C)(C)c1ccc(OCc2cnc(Cl)s2)cc1	-6	i	40	1	-0.24	0
Cn1c(=O)c2[nH]c(COc3ccc(C(C)(C)C)cc3)nc2n(C)c1=O	x	x	57	x	-0.6	-1
COc1ccc(/C=C/C(=O)NCc2cccnc2)cc1	-2	i	15	3	-0.23	0
COc1cc(CNc2ccc(O)cc2)cc(Br)c1OCc1ccccc1	10	i	45	6	-1.4	5
CC(SC1=NCCS1)C(=O)Nc1nnc(-c2ccc(F)cc2)s1 (centres undefined)	4	i	64	4	-0.34	-2
CN1CCN(C(=O)c2cc3nc(-c4ccccc4)cc(-c4ccccc4)n3n2)CC1	95*	i	13	0	0.62	4
CC1=CC(C)(C)N2C(=O)C3(C(C#N)=C(N)Oc4cc(O)ccc43)c3c(C)c(C)cc1c32 (centres undefined)	54*	i	96*	8	-1.2	x
Cc1c(CN(C)Cc2cn(C)nc2-c2ccccc2F)[nH]c2ccccc12	20	+	34	3	-0.36	1
COc1ccc(Cc2noc(-c3ccc(C)cc3)n2)cc1	-10	i	88*	5	-0.11	2
COc1ccc(NC(=O)c2sc3cc(C(F)(F)F)cnc3c2-c2cccs2)cc1	9	i	-9	2	-0.7	x
CCc1ccc(CC2(O)CC(C)N(C)CC2C)cc1 (centres undefined)	18	i	5	6	0.6	0
Cc1[nH][nH]c(=O)c1C(c1ccc(-c2cccc(C(=O)O)c2)o1)c1c(C)[nH][nH]c1=O	-11	i	-6	2	-0.12	3
Fc1ccc(-n2nnc(-c3nccs3)n2)cc1	-3	i	-4	3	-0.86	0
CCCn1nc2cc(C(=O)NCCc3cccs3)ccc2c1OCC	2	i	28	2	0.27	1
O=C(Nc1cccc(-c2nc3ccccc3o2)c1)c1ccc(N2C(=O)C3C4C=CC(C4)C3C2=O)cc1 (centres undefined)	-5	i	71*	3	-0.34	-3
N#C/C(=C(/O)CCl)c1nc2ccccc2[nH]1	35	i	-62	4	2.6	1
COc1ccc(/C=C(\NC(=O)c2ccccc2Cl)C(=O)NCCCC(=O)O)cc1	-6	i	-3	4	1.1	0
OCCN(Cc1ccccc1)CC(O)COc1ccc(-c2ccccc2)cc1 (centres undefined)	39	i	76*	2	-0.61	3
Cc1nc2sc(C(c3ccc(Cl)cc3)N3CCN(c4ccccc4F)CC3)c(O)n2n1 (centres undefined)	12	i	83*	4	0.12	-3
Cc1cc(C)nc(NS(=O)(=O)c2ccc(N/C=C\C(=O)c3ccc(Cl)cc3)cc2)n1	-6	i	82*	1	-0.87	-2
SMILES	Lmaj promast	Autophagy mod	CHOP inh	MT stabilize HCS	Dynein cargo inh	b-catenin transl
Cc1cccc(C)c1OCC(O)CN1CCN(c2ccccc2)CC1 (centres undefined)	15	i	35	8	0.67	0
O=S(=O)(NC1CCN(Cc2ccccc2)CC1)c1ccc(Cl)cc1	x	x	-1	x	0.67	8
CCCC(C)NC(=O)CSc1nc2ccc(C)cc2[nH]1 (centres undefined)	-3	i	-1	2	0.64	-1
O=[N+]([O-])c1c(NCCCO)cc(N2CCN(Cc3ccc4c(c3)OCO4)CC2)c2nonc12	1	i	28	2	0.065	-3
Cc1sc2c3ccsc3ccc2[n+]1C	1	i	1	1	-1.5	-2
O=C(CSc1nc(C2CCCCC2)n(-c2ccccc2)n1)NCC(F)(F)F	48	i	16	2	0.48	-1
Cc1ccc(-c2cc(C(F)F)n3ncc(C(=O)Nc4c(C)nn(Cc5ccccc5Cl)c4C)c3n2)cc1	57*	i	55	2	0.0087	x
Cn1c(=O)c2c(ncn2CC(COCc2ccc(Cl)cc2)OCc2ccc(Cl)cc2)n(C)c1=O (centres undefined)	100*	i	-18	4	-0.57	-2
Cn1c(N)c(C(=O)COC(=O)C2(c3cccc(F)c3)CCCC2)c(=O)n(C)c1=O	14	i	65	2	-0.31	-1
CC(Oc1ccc(Cl)cc1)C(=O)NCCN1C(=O)S/C(=C\c2cccnc2)C1=O (centres undefined)	33	i	17	1	1.3	0
C=CCc1ccccc1OCCNCCCOC	83*	i	-38	3	0.58	0
O=C(NCCCN1CCOCC1)c1ccc(S(=O)(=O)N2CCOCC2)cc1	-12	i	-11	4	-0.73	1
C=CCN1C(=O)/C(=C\c2ccc(Cl)cc2)N=C1SCC(=O)NCCC	14	i	76*	1	0.96	-2
CN(C)c1ccc(/C=N/NC(=O)c2ccccc2Cl)cc1	-3	i	-10	21*	0.17	77*
O=C(Nc1cccc([N+](=O)[O-])c1)C12CC3CC(C1)CC(n1cnc([N+](=O)[O-])n1)(C3)C2	76*	i	15	3	-0.34	-1
Cc1cccc(C(=O)Nc2nccs2)c1[N+](=O)[O-]	25	i	25	2	-0.76	1
Cc1ccc(CSc2nc3ccccc3cc2C=O)cc1	96*	i	-7	21*	-0.71	-2
CN1CC(c2ccc(C#N)cc2)C2(COc3ccccc3C2=O)C12C(=O)Nc1ccccc12 (centres undefined)	90*	i	36	2	-0.23	x
O=C(CSc1nnc(-c2c[nH]c3ccccc23)n1CC1CCCO1)Nc1ccc2c(c1)OCCO2 (centres undefined)	11	i	26	3	-0.17	x
Cc1nn(-c2ccccc2)c(N2CCCC2)c1/C=N/NC(=O)c1cc(-c2cccnc2)nc2ccccc12	29	i	19	10	0.18	1
CC1(C)C2CCC1(C)C(OCC[N+](C)(C)CC(=O)OC1CCCCC1)C2 (centres undefined)	100*	i	15	4	0.64	-2
O=C(Nc1ccccc1)c1ccc(Nc2c([N+](=O)[O-])cc([N+](=O)[O-])c3ccccc23)cc1	78*	i	58	2	0.018	0
